{"source": "ChEMBL document CHEMBL1154601", "about": "“A new series of amodiaquine analogues modified in the basic side chain with in vitro antileishmanial and antiplasmodial activity” (Eur J Med Chem, 2009)", "key": {"[1]": {"system": "Plasmodium falciparum", "test": "Antimalarial activity against chloroquine-resistant Plasmodium falciparum K1 assessed as inhibition of parasite growth after 48 hrs by [3H]hypoxanthine reuptake assay", "type": "functional, organism-based", "outline": "(§1)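 Synchronised ring-stage cultures at 1% parasitemia, 5% hematocrit, in RPMI 1640 at 37°C, 5% CO2; top final test concentration 30 µg/mL. After 24 h, (3H)-hypoxanthine (0.2 µCi/well) was added, followed by a further 48 h incubation. Plates were freeze/thawed and harvested, and uptake was counted by scintillation. IC50 came from sigmoidal regression as the mean of at least three determinations.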"}, "[2]": {"system": "Leishmania donovani", "test": "Antileishmanial activity against Leishmania donovani MHOM/ET/ 67/HU3 amastigote infected in CD1 mouse peritoneal exudate macrophages assessed as parasite growth inhibition after 5 days by Giemsa staining", "type": "functional, organism-based", "conditions": "MHOM/ET/ 67/HU3, 120 h", "outline": "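Macrophages from starch-induced peritoneal exudate, harvested after 24 h, held 24 h in RPMI 1640 + 10% HIFCS at 37°C, 5% CO2. Infected with hamster-spleen-derived amastigotes at 5 parasites:1 macrophage, then 24 h later drug applied for 5 days, overlay renewed day 3. Top concentration 30 µg/mL, quadruplicates. Methanol fixation, microscopic scoring. IC50 by sigmoidal regression, mean of at least three determinations.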"}, "[3]": {"system": "Plasmodium falciparum", "test": "Antimalarial activity against chloroquine-susceptible Plasmodium falciparum 3D7 assessed as inhibition of parasite growth after 48 hrs by [3H]hypoxanthine reuptake assay", "type": "functional, organism-based", "outline": "as §1"}, "[4]": {"system": "KB", "test": "Cytotoxicity against human KB cells after 72 hrs by Alamar blue assay", "type": "cell-based", "outline": "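Monolayers grown in RPMI 1640 + 10% heat-inactivated FCS at 37°C, 5% CO2. After 72 h compound exposure, Alamar Blue added and incubated a further 2-4 h. Fluorescence read at 530/580 nm, cut-off 550 nm. Podophyllotoxin served as positive control. IC50 is the concentration killing 50% of cells.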"}}}
{"smiles": "CCN(CC)Cc1cc(Nc2ccnc3cc(Cl)ccc23)ccc1O", "values": [{"measurement": "IC50", "setting": "[1]", "value": 0.00861, "unit": "µM"}, {"measurement": "IC50", "setting": "[2]", "value": 1.4, "unit": "µM"}, {"measurement": "IC50", "setting": "[3]", "value": 0.00215, "unit": "µM"}, {"measurement": "IC50", "setting": "[4]", "value": 90, "unit": "µM"}]}
{"smiles": "CCN(CCN/C(=N/C(=O)c1ccccc1)Oc1ccccc1)Cc1cc(Nc2ccnc3cc(Cl)ccc23)ccc1O", "values": [{"measurement": "IC50", "setting": "[1]", "value": 0.0101, "unit": "µM"}, {"measurement": "IC50", "setting": "[2]", "value": 2.86, "unit": "µM"}, {"measurement": "IC50", "setting": "[3]", "value": 0.00673, "unit": "µM"}, {"measurement": "IC50", "setting": "[4]", "value": 10.2, "unit": "µM"}]}
{"smiles": "CCN(CCNC(=O)OC(C)(C)C)Cc1cc(Nc2ccnc3cc(Cl)ccc23)ccc1O", "values": [{"measurement": "IC50", "setting": "[1]", "value": 0.00212, "unit": "µM"}, {"measurement": "IC50", "setting": "[2]", "value": 8.77, "unit": "µM"}, {"measurement": "IC50", "setting": "[3]", "value": 0.00212, "unit": "µM"}, {"measurement": "IC50", "setting": "[4]", "value": 8.81, "unit": "µM"}]}
{"smiles": "CCN(CCNC(=N)c1ccccc1)Cc1cc(Nc2ccnc3cc(Cl)ccc23)ccc1O", "values": [{"measurement": "IC50", "setting": "[1]", "value": 0.29, "unit": "µM"}, {"measurement": "IC50", "setting": "[2]", "value": 7.1, "unit": "µM"}, {"measurement": "IC50", "setting": "[3]", "value": 0.0484, "unit": "µM"}, {"measurement": "IC50", "setting": "[4]", "value": 5.34, "unit": "µM"}]}
{"smiles": "Oc1ccc(Nc2ccnc3cc(Cl)ccc23)cc1CN1CCN(c2ncccn2)CC1", "values": [{"measurement": "IC50", "setting": "[2]", "value": 7.21, "unit": "µM"}, {"measurement": "IC50", "setting": "[4]", "value": 8.03, "unit": "µM"}]}
{"smiles": "CCN(CCNC(=O)[C@H](C)N)Cc1cc(Nc2ccnc3cc(Cl)ccc23)ccc1O", "values": [{"measurement": "IC50", "setting": "[1]", "value": 14.1, "unit": "µM"}, {"measurement": "IC50", "setting": "[2]", "value": 5.15, "unit": "µM"}, {"measurement": "IC50", "setting": "[3]", "value": 0.0122, "unit": "µM"}, {"measurement": "IC50", "setting": "[4]", "value": 10.4, "unit": "µM"}]}
{"smiles": "CCN(CCNC(=S)Nc1ccccc1)Cc1cc(Nc2ccnc3cc(Cl)ccc23)ccc1O", "values": [{"measurement": "IC50", "setting": "[1]", "value": 0.0065, "unit": "µM"}, {"measurement": "IC50", "setting": "[2]", "value": 2.05, "unit": "µM"}, {"measurement": "IC50", "setting": "[3]", "value": 0.00163, "unit": "µM"}, {"measurement": "IC50", "setting": "[4]", "value": 8.46, "unit": "µM"}]}
{"smiles": "Oc1ccc(Nc2ccnc3cc(Cl)ccc23)cc1CN1CCN(c2nc3ccccc3s2)CC1", "values": [{"measurement": "IC50", "setting": "[1]", "value": 1.48, "unit": "µM"}, {"measurement": "IC50", "setting": "[2]", "value": 12.9, "unit": "µM"}, {"measurement": "IC50", "setting": "[3]", "value": 0.0146, "unit": "µM"}, {"measurement": "IC50", "setting": "[4]", "value": 45.2, "unit": "µM"}]}
{"smiles": "CCN(CCNC(=O)[C@@H](N)[C@@H](C)O)Cc1cc(Nc2ccnc3cc(Cl)ccc23)ccc1O", "values": [{"measurement": "IC50", "setting": "[1]", "value": 14.1, "unit": "µM"}, {"measurement": "IC50", "setting": "[2]", "value": 15.3, "unit": "µM"}, {"measurement": "IC50", "setting": "[3]", "value": 0.047, "unit": "µM"}, {"measurement": "IC50", "setting": "[4]", "value": 54.4, "unit": "µM"}]}
{"smiles": "CCN(CCNC(=N)Nc1ccccc1)Cc1cc(Nc2ccnc3cc(Cl)ccc23)ccc1O", "values": [{"measurement": "IC50", "setting": "[1]", "value": 12.1, "unit": "µM"}, {"measurement": "IC50", "setting": "[2]", "value": 11.7, "unit": "µM"}, {"measurement": "IC50", "setting": "[3]", "value": 0.126, "unit": "µM"}, {"measurement": "IC50", "setting": "[4]", "value": 9.03, "unit": "µM"}]}
{"smiles": "CCOC(=O)N1CCN(Cc2cc(Nc3ccnc4cc(Cl)ccc34)ccc2O)CC1", "values": [{"measurement": "IC50", "setting": "[1]", "value": 0.00704, "unit": "µM"}, {"measurement": "IC50", "setting": "[2]", "value": 14.9, "unit": "µM"}, {"measurement": "IC50", "setting": "[3]", "value": 0.00528, "unit": "µM"}, {"measurement": "IC50", "setting": "[4]", "value": 11.4, "unit": "µM"}]}
{"smiles": "CCN(CCNC(=O)Nc1ccccc1)Cc1cc(Nc2ccnc3cc(Cl)ccc23)ccc1O", "values": [{"measurement": "IC50", "setting": "[1]", "value": 0.238, "unit": "µM"}, {"measurement": "IC50", "setting": "[2]", "value": 1.83, "unit": "µM"}, {"measurement": "IC50", "setting": "[3]", "value": 0.00822, "unit": "µM"}, {"measurement": "IC50", "setting": "[4]", "value": 5.33, "unit": "µM"}]}
{"smiles": "Oc1ccc(Nc2ccnc3cc(Cl)ccc23)cc1CN1CCN(c2nccs2)CC1", "values": [{"measurement": "IC50", "setting": "[1]", "value": 0.00042, "unit": "µM"}, {"measurement": "IC50", "setting": "[2]", "value": 17.7, "unit": "µM"}, {"measurement": "IC50", "setting": "[3]", "value": 0.00067, "unit": "µM"}, {"measurement": "IC50", "setting": "[4]", "value": 5.02, "unit": "µM"}]}
{"smiles": "CCN(CCN)Cc1cc(Nc2ccnc3cc(Cl)ccc23)ccc1O", "values": [{"measurement": "IC50", "setting": "[1]", "value": 0.00547, "unit": "µM"}, {"measurement": "IC50", "setting": "[2]", "value": 5.65, "unit": "µM"}, {"measurement": "IC50", "setting": "[3]", "value": 0.00547, "unit": "µM"}, {"measurement": "IC50", "setting": "[4]", "value": 25.6, "unit": "µM"}]}
{"smiles": "Oc1ccc(Nc2ccnc3cc(Cl)ccc23)cc1CN1CCN(c2nc3ccccc3o2)CC1", "values": [{"measurement": "IC50", "setting": "[1]", "value": 0.387, "unit": "µM"}, {"measurement": "IC50", "setting": "[2]", "value": 14.6, "unit": "µM"}, {"measurement": "IC50", "setting": "[3]", "value": 0.00168, "unit": "µM"}, {"measurement": "IC50", "setting": "[4]", "value": 8.02, "unit": "µM"}]}
{"smiles": "CCN(CCNC(=O)[C@@H](N)CC(C)C)Cc1cc(Nc2ccnc3cc(Cl)ccc23)ccc1O", "values": [{"measurement": "IC50", "setting": "[1]", "value": 14.3, "unit": "µM"}, {"measurement": "IC50", "setting": "[2]", "value": 4.69, "unit": "µM"}, {"measurement": "IC50", "setting": "[3]", "value": 0.0226, "unit": "µM"}, {"measurement": "IC50", "setting": "[4]", "value": 22.3, "unit": "µM"}]}
{"smiles": "OCc1cc(Nc2ccnc3cc(Cl)ccc23)ccc1O", "values": [{"measurement": "IC50", "setting": "[1]", "value": 1.42, "unit": "µM"}, {"measurement": "IC50", "setting": "[2]", "value": "> 89", "unit": "µM"}, {"measurement": "IC50", "setting": "[3]", "value": 0.712, "unit": "µM"}, {"measurement": "IC50", "setting": "[4]", "value": 198, "unit": "µM"}]}
{"smiles": "Oc1ccc(Nc2ccnc3cc(Cl)ccc23)cc1CCl", "values": [{"measurement": "IC50", "setting": "[1]", "value": 0.557, "unit": "µM"}, {"measurement": "IC50", "setting": "[2]", "value": "> 83.5", "unit": "µM"}, {"measurement": "IC50", "setting": "[3]", "value": 0.695, "unit": "µM"}, {"measurement": "IC50", "setting": "[4]", "value": 25.6, "unit": "µM"}]}
{"smiles": "Oc1ccc(Nc2ccnc3cc(Cl)ccc23)cc1CN1CCN(c2ccccn2)CC1", "values": [{"measurement": "IC50", "setting": "[1]", "value": 0.0014, "unit": "µM"}, {"measurement": "IC50", "setting": "[2]", "value": 6.71, "unit": "µM"}, {"measurement": "IC50", "setting": "[3]", "value": 0.000323, "unit": "µM"}, {"measurement": "IC50", "setting": "[4]", "value": 16.1, "unit": "µM"}]}
{"smiles": "Oc1ccc(Nc2ccnc3cc(Cl)ccc23)cc1CN1CCN(c2ccccc2)CC1", "values": [{"measurement": "IC50", "setting": "[1]", "value": 0.0018, "unit": "µM"}, {"measurement": "IC50", "setting": "[2]", "value": 9.68, "unit": "µM"}, {"measurement": "IC50", "setting": "[3]", "value": 0.00352, "unit": "µM"}, {"measurement": "IC50", "setting": "[4]", "value": 8.63, "unit": "µM"}]}
{"smiles": "Oc1ccc(Nc2ccnc3cc(Cl)ccc23)cc1CN1CCN(c2nc3ccccc3[nH]2)CC1", "values": [{"measurement": "IC50", "setting": "[1]", "value": 0.00154, "unit": "µM"}, {"measurement": "IC50", "setting": "[2]", "value": 1.87, "unit": "µM"}, {"measurement": "IC50", "setting": "[3]", "value": 0.00308, "unit": "µM"}, {"measurement": "IC50", "setting": "[4]", "value": 2.44, "unit": "µM"}]}
{"smiles": "Oc1ccc(Nc2ccnc3cc(Cl)ccc23)cc1CN1CCN(c2cccs2)CC1", "values": [{"measurement": "IC50", "setting": "[2]", "value": 9.14, "unit": "µM"}, {"measurement": "IC50", "setting": "[3]", "value": 0.00222, "unit": "µM"}, {"measurement": "IC50", "setting": "[4]", "value": 50.4, "unit": "µM"}]}
{"smiles": "Oc1ccc(Nc2ccnc3cc(Cl)ccc23)cc1CN1CCNCC1", "values": [{"measurement": "IC50", "setting": "[1]", "value": 0.225, "unit": "µM"}, {"measurement": "IC50", "setting": "[2]", "value": 2.29, "unit": "µM"}, {"measurement": "IC50", "setting": "[3]", "value": 0.0188, "unit": "µM"}, {"measurement": "IC50", "setting": "[4]", "value": 11.8, "unit": "µM"}]}
{"smiles": "C[C@H]1[C@H](OC(=O)CCC(=O)O)O[C@@H]2O[C@@]3(C)CC[C@H]4[C@H](C)CC[C@@H]1[C@@]24OO3", "note": "[ARTESUNATE]", "values": [{"measurement": "IC50", "setting": "[1]", "value": 0.00246, "unit": "µM"}]}
